This note sets out measurements from BindingDB's records for doi:10.1021/jm970159v (National Taiwan University, 1998).

The target in one assay is D(3) dopamine receptor (Homo sapiens, UniProt P35462). In words: Compound is evaluated for binding affinity towards recombinant human Dopamine receptor D3 using [3H]spiperone in CHO cells at 10 uM. Put shortly:
(§1)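 Single-concentration screen at 10 µM in contract radioligand binding assays. Records whether inhibition of specific radioligand binding stayed below 50%.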

Another assay concerns the target Histamine H1 receptor (Cavia porcellus, UniProt P31389). The assay is described as follows: Compound is evaluated for binding affinity towards Histamine H1 receptor using [3H]pyrilamine in guinea pig lung at 10 uM. A digest of the protocol:
as §1

The target in assay [1] is Sigma non-opioid intracellular receptor 1 (Cavia porcellus) (UniProt Q60492). In words: Compound is evaluated for binding affinity towards Sigma receptor using [3H]pentazocine in guinea pig brain.

Each structure is given as a SMILES string. Some results are limits rather than exact numbers.

Chain of Sigma non-opioid intracellular receptor 1 (Cavia porcellus) (Q60492 whole entry, looked up): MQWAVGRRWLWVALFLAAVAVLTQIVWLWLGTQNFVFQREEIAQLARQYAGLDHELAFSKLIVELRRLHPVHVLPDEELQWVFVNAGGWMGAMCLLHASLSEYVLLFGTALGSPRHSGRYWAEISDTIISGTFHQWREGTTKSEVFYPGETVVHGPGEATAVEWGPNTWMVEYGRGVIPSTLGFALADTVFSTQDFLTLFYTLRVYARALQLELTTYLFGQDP
Chain of D(3) dopamine receptor (P35462 as listed by the source): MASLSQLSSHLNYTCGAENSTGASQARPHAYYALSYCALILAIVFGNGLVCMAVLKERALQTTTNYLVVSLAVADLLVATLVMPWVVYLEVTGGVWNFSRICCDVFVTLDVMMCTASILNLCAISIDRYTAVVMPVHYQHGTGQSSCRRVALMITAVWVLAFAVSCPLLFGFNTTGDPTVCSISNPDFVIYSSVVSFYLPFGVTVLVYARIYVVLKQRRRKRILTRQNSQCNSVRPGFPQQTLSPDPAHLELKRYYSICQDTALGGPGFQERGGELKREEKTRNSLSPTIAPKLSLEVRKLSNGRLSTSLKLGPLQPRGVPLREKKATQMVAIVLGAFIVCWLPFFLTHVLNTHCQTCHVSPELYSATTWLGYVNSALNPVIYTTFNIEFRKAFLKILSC
Chain of Histamine H1 receptor (P31389 whole entry): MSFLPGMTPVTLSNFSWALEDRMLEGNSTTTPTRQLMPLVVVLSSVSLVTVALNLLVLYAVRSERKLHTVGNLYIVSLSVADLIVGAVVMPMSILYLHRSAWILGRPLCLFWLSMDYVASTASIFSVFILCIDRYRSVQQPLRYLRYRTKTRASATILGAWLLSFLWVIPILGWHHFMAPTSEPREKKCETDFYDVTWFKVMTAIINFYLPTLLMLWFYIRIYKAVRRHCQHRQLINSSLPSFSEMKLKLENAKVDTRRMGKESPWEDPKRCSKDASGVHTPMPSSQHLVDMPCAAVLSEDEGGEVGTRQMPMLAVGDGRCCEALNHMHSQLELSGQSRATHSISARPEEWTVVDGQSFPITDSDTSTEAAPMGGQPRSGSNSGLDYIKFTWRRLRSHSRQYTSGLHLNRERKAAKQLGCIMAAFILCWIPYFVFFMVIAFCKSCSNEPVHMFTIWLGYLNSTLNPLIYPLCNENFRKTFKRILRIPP

With `COc1ccccc1N1CCN(C[C@H]2CN=C3c4ccccc4N=C(SC)N32)CC1`, the Ki on D(3) dopamine receptor and at Histamine H1 receptor was over 10 µM in each case.
As to `COc1ccccc1N1CCN(CC2CN3C(=O)Nc4ccccc4C3=N2)CC1` (stereo not drawn) [2-[4-(2-Methoxy-phenyl)-piperazin-1-ylmethyl]-2,6-dihydro-3H-imidazo[1,2-c]quinazolin-5-one], the Ki in assay [1] turned out to be 4 µM.
The molecule `COc1ccccc1N1CCN(Cc2cn3c(=O)[nH]c4ccccc4c3n2)CC1` [2-[4-(2-Methoxy-phenyl)-piperazin-1-ylmethyl]-6H-imidazo[1,2-c]quinazolin-5-one] displayed a Ki in assay [1] of 0.743 µM.
Still for that read-out and setting: the value for `Oc1nc2ccccc2c2ncc(CN3CCN(c4ccccc4Cl)CC3)n12` [3-[4-(2-Chloro-phenyl)-piperazin-1-ylmethyl]-6H-imidazo[1,2-c]quinazolin-5-one] was 1.5 µM; that for `COc1ccccc1N1CCN(CC2CN=C3c4ccccc4NC(=O)N32)CC1` (stereo not drawn) [3-[4-(2-Methoxy-phenyl)-piperazin-1-ylmethyl]-2,6-dihydro-3H-imidazo[1,2-c]quinazolin-5-one] was over 6.27 µM; that for `COc1ccccc1N1CCN(Cc2cnc3c4ccccc4nc(O)n23)CC1` [3-[4-(2-Methoxy-phenyl)-piperazin-1-ylmethyl]-6H-imidazo[1,2-c]quinazolin-5-one] was 6.52 µM.
Still for that read-out and setting: under `COc1ccccc1N1CCN(CCn2c(=O)[nH]c3ccccc3c2=O)CC1` [3-{2-[4-(2-Methoxy-phenyl)-piperazin-1-yl]-ethyl}-1H-quinazoline-2,4-dione] stands over 10 µM.
